Series [1] can be described thus: folding enthalpy; higher = less favourable; fluorescence melt of hairpins on a sequencing array, two-state fit. The settings on record: sodium 0.088 M. The essentials: (§1)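 Two-state fits, bootstrapped, provided melting temperature and folding enthalpy from Cy3 fluorescence normalised to pre-quench Cy3 and to control constructs. Library hairpins with annealed Cy3 and quencher oligos were imaged on a sequenced MiSeq flow cell in 50 mM Na-HEPES pH 8.0, 25 mM NaCl, at 2.5 °C intervals up to 60 °C. Four replicates were combined with inverse-variance weighting. A 9.35 °C upward shift was applied to fitted temperatures to match UV melts.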

Series [2] is described as follows: melting temperature; fluorescence melt of hairpins on a sequencing array, two-state fit, raised by 9.35 °C to match UV melts. The note with it: sodium 0.088 M. The method in brief:
as §1

With GAGGGGGGAAACCCCTTC ((.((((....)))).)), the folding enthalpy in series [1] is -12.5 kcal/mol. For the same sequence, the Tm in series [2] was 53.5 °C.

With GAGGTCCGAAAGGAGCTC (((.(((....))).))), the folding enthalpy in series [1] is -35.5 kcal/mol. Moreover, the Tm in series [2] is 69.3 °C.

On to GAGGTCGCGAAAGCGCTC (((..(((....)))))), for which, in series [1], the folding enthalpy is -9.53 kcal/mol. In series [2], the Tm came to 35.1 °C.

Consider GAGGTGCGAAAGCACTC (((.(((....)))))), for which the folding enthalpy in series [1] was -10 kcal/mol. For the same sequence, in series [2], the Tm turned out to be 48.3 °C.

For the sequence GAGGTGGGAAACCACCCC (.(((((....))))).), in series [1], the folding enthalpy was -10.7 kcal/mol. In addition, the Tm in series [2] is 44.6 °C.

As for GAGGTGGGAAACTGCCTC ((((..(....)..)))), in series [1], the folding enthalpy is -31.5 kcal/mol. Besides, the Tm in series [2] worked out at 42.7 °C.

Turning to GAGGTTACGAAAGTACTC (((..(((....)))))), the folding enthalpy in series [1] is -14.3 kcal/mol. Further, the Tm in series [2] came to 27.9 °C.

For GAGGTTGGAAACAACTTC ((.((((....)))).)), the folding enthalpy in series [1] is -24 kcal/mol. Also, the Tm in series [2] worked out at 43.4 °C.

As for GAGTAAACGAAAGTTCTC (((..(((....)))))), the folding enthalpy in series [1] is -13.9 kcal/mol. Besides, in series [2], the Tm stood at 30.1 °C.

Consider GAGTACGAAAGTAACTC ((((((....))).))), for which the folding enthalpy in series [1] is -23.4 kcal/mol. In addition, the Tm in series [2] is 45.4 °C.

On to GAGTACGAAAGTAAGCTC ((((((....)))..))), for which, in series [1], the folding enthalpy was -14.9 kcal/mol. The Tm in series [2] came to 29.3 °C.

GAGTACGAAAGTACCTC ((((((....))).))): the folding enthalpy in series [1] was -14.5 kcal/mol. The Tm in series [2] is 47 °C.

As to GAGTACGAAAGTACTC ((((((....)))))), the folding enthalpy in series [1] is -35.7 kcal/mol. Moreover, the Tm in series [2] was 64.8 °C.

As for GAGTACGAAAGTAGTCTC ((((((....)))..))), the folding enthalpy in series [1] is -23.4 kcal/mol. The Tm in series [2] was 49.2 °C.

Turning to GAGTACGAAAGTATCTC ((((((....))).))), the folding enthalpy in series [1] is -26.8 kcal/mol. The Tm in series [2] worked out at 41.9 °C.

As for GAGTACGAAAGTATTCTC ((((((....)))..))), the folding enthalpy in series [1] is -27.4 kcal/mol. In series [2], the Tm was 42.6 °C.

In the case of GAGTACGGAAACGTGTTC ((..(((....)))..)), the folding enthalpy in series [1] was -10.5 kcal/mol. In addition, in series [2], the Tm was 22.2 °C.

For the sequence GAGTATACGAAAGTACTC (((..(((....)))))), the folding enthalpy in series [1] is -15.7 kcal/mol. The Tm in series [2] was 34 °C.

For the sequence GAGTATCCGAAAGGACTC (((..(((....)))))), in series [1], the folding enthalpy was -14.2 kcal/mol. Besides, the Tm in series [2] worked out at 29.2 °C.

GAGTATGGAAACATACCC (.(((((....))))).): the folding enthalpy in series [1] is -19.4 kcal/mol. Also, the Tm in series [2] amounted to 31.4 °C.

For GAGTATGGAAACGTACTC (((((.(....).))))), the folding enthalpy in series [1] is -33.1 kcal/mol. The Tm in series [2] is 43.5 °C.

Take GAGTCAGAAATGACTC ((((((....)))))): the folding enthalpy in series [1] was -25 kcal/mol. Also, in series [2], the Tm was determined as 54.6 °C.

With GAGTCAGGAAACCGACTC (((((.(....).))))), in series [1], the folding enthalpy was -36.8 kcal/mol. In addition, in series [2], the Tm stood at 46.6 °C.

GAGTCCGAAAGGAACCTC ((((((....)))..))): in series [1], the folding enthalpy was -16.5 kcal/mol. In addition, the Tm in series [2] amounted to 33 °C.

Turning to GAGTCCGAAAGGAGCCTC ((((((....)))..))), in series [1], the folding enthalpy is -14.3 kcal/mol. For the same sequence, the Tm in series [2] stood at 34 °C.

Consider GAGTCCGAAAGGAGTCTC ((((((....)))..))), for which, in series [1], the folding enthalpy is -25.1 kcal/mol. In addition, the Tm in series [2] came out at 54.5 °C.

Consider GAGTCCGCGAAAGCGCTC (((..(((....)))))), for which, in series [1], the folding enthalpy is -7.6 kcal/mol. Further, the Tm in series [2] was determined as 24.8 °C.

Take GAGTCCGGAAACAGACTC (((((.(....).))))): the folding enthalpy in series [1] was -31.1 kcal/mol. The Tm in series [2] was found to be 41.6 °C.

For GAGTCGCGAAAGCGCTC (((.(((....)))))), the folding enthalpy in series [1] is -15.4 kcal/mol. In series [2], the Tm is 54.6 °C.

Regarding GAGTCGGGAAACCGACCC (.(((((....))))).), the folding enthalpy in series [1] is -10.8 kcal/mol. The Tm in series [2] was 42 °C.

In the case of GAGTCTGCGAAAGCACTC (((..(((....)))))), in series [1], the folding enthalpy is -14.8 kcal/mol. Moreover, in series [2], the Tm was 30.4 °C.

GAGTCTGGAAACAGGCTC (((.(((....))).))): the folding enthalpy in series [1] is -44 kcal/mol. Also, the Tm in series [2] came out at 52.2 °C.

For the sequence GAGTGCCCGAAAGGGCTC (((..(((....)))))), the folding enthalpy in series [1] was -6.67 kcal/mol. In series [2], the Tm was 35.5 °C.

Take GAGTGCGAAAGCACGCTC ((((((....)))..))): the folding enthalpy in series [1] was -10.9 kcal/mol. Also, the Tm in series [2] came out at 66.7 °C.

Turning to GAGTGCGAAAGCAGCTC ((((((....))).))), the folding enthalpy in series [1] was -19.9 kcal/mol. The Tm in series [2] turned out to be 51.3 °C.

With GAGTGCGAAAGCATACTC ((((((....)))..))), the folding enthalpy in series [1] was -17.5 kcal/mol. Further, in series [2], the Tm amounted to 43.1 °C.

Regarding GAGTGCGGAAACGTACTC ((((.((....)).)))), the folding enthalpy in series [1] was -43.3 kcal/mol. Also, the Tm in series [2] amounted to 53.9 °C.

The values above are taken from the array DNA melting data of Ke et al. (doi:10.1101/2024.01.08.574731).
